Measured values as given in ChEMBL document CHEMBL2034851, “Synthesis and antiviral evaluation of C5-substituted-(1,3-diyne)-2'-deoxyuridines” (Eur J Med Chem, 2012).

Legend:
[1] = Lipophilicity, log P of the compound; assay type: physicochemical; details: octanol/water
Human betaherpesvirus 5 [2] = assay: Antiviral activity against Human cytomegalovirus Davis infected in HEL cells assessed as reduction in virus-induced cytopathicity; assay type: functional, organism-based; details: Human betaherpesvirus 5, Davis
Method in brief: (§1)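 Confluent HEL cell monolayers in microtiter plates were inoculated with 100 CCID50 of virus or 20 PFU. After 1–2 h adsorption, residual virus was removed. Cultures were then incubated with graded compound concentrations. Cytopathicity was read once it was complete in untreated infected controls. EC50 is the concentration giving 50% reduction of virus-induced cytopathicity or plaque formation.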

Human alphaherpesvirus 3 [3] = assay: Antiviral activity against thymidine kinase-deficient Varicella-zoster virus 07/1 infected in HEL cells assessed as reduction in virus-induced cytopathicity; assay type: functional, organism-based; details: Human alphaherpesvirus 3, 07/1, HEL
Method in brief: (§2)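 Confluent HEL cell monolayers in 96-well plates were inoculated with 100 CCID50 or 20 PFU of virus and left 1–2 h for adsorption. Residual virus was removed and cells were incubated with serial compound dilutions. Read-out was taken once cytopathicity was complete in untreated infected controls. EC50 is the concentration giving 50% reduction of virus-induced cytopathicity or plaque formation.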

Human alphaherpesvirus 3 [4] = assay: Antiviral activity against thymidine kinase-positive Varicella-zoster virus OKA infected in HEL cells assessed as reduction in virus-induced cytopathicity; assay type: functional, cell-based; details: Human alphaherpesvirus 3, strain Oka vaccine
Method in brief: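 Confluent HEL cell monolayers in 96-well plates were inoculated with 100 CCID50 or 20 PFU of virus and left 1–2 h for adsorption. Residual virus was removed and cells were incubated with serial compound dilutions. Read-out was taken once cytopathicity was complete in untreated infected controls.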

[5] = Cytotoxicity against human HEL cells assessed as change in cell morphology by microscopic analysis; assay type: cell-based
Method in brief: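 MCC is the compound concentration producing a microscopically visible change in cell morphology, scored on the cell cultures used for the antiviral tests.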

Human betaherpesvirus 5 [6] = assay: Antiviral activity against Human cytomegalovirus AD169 infected in HEL cells assessed as reduction in virus-induced cytopathicity; assay type: functional, organism-based; details: Human betaherpesvirus 5, AD169, HEL; method in brief: as §1
[7] = Cytostatic against human HEL cells assessed as reduction in cell growth after 3 days by coulter counter; assay type: cell-based
Method in brief: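 HEL cells were seeded at 5 × 10³ cells/well and grown for 24 h. Medium with varying compound concentrations was then added and plates were incubated 3 days at 37 °C. Cells were counted with a Coulter counter. CC50 is the concentration reducing cell proliferation by 50% versus untreated controls.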

Human alphaherpesvirus 3 [8] = assay: Antiviral activity against thymidine kinase-positive Varicella-zoster virus YS infected in HEL cells assessed as reduction in virus-induced cytopathicity; assay type: functional, organism-based; details: Human alphaherpesvirus 3, YS; method in brief: as §2
Human alphaherpesvirus 1 [9] = assay: Antiviral activity against thymidine kinase-deficient Herpes simplex virus 1 infected in HEL cells assessed as reduction in viral plaque formation; assay type: functional, organism-based; details: Human alphaherpesvirus 1, HEL; method in brief: as §1
Human alphaherpesvirus 2 = assay: Antiviral activity against Herpes simplex virus 2 G infected in HEL cells assessed as reduction in viral plaque formation; assay type: functional, organism-based; details: Human alphaherpesvirus 2, strain G; method in brief: as §1
Vaccinia virus = assay: Antiviral activity against Vaccinia virus infected in HEL cells assessed as reduction in viral plaque formation; assay type: functional, organism-based; details: Orthopoxvirus vaccinia; method in brief: as §2
Human alphaherpesvirus 1 [10] = assay: Antiviral activity against Herpes simplex virus 1 KOS infected in HEL cells assessed as reduction in viral plaque formation; assay type: functional, organism-based; details: Human alphaherpesvirus 1, KOS; method in brief: as §1

O=c1[nH]c(=O)n([C@H]2C[C@H](O)[C@@H](CO)O2)cc1C#CC#Cc1ccccc1
logP [1]: 0.96 | EC50 (Human betaherpesvirus 5 [2]): > 20 µM | EC50 (Human alphaherpesvirus 3 [3]): > 20 µM | EC50 (Human alphaherpesvirus 3 [4]): > 20 µM | MCC [5]: 100 µM | EC50 (Human betaherpesvirus 5 [6]): > 20 µM | CC50 at 72 h [7]: 100 µM | EC50 (Human alphaherpesvirus 3 [8]): > 20 µM

Nc1ccc(C#CC#Cc2cn([C@H]3C[C@H](O)[C@@H](CO)O3)c(=O)[nH]c2=O)cc1
logP [1]: 0.13 | EC50 (Human betaherpesvirus 5 [2]): > 100 µM | EC50 (Human alphaherpesvirus 3 [3]): > 100 µM | EC50 (Human alphaherpesvirus 3 [4]): > 100 µM | MCC [5]: > 100 µM | EC50 (Human betaherpesvirus 5 [6]): > 100 µM | CC50 at 72 h [7]: > 100 µM

O=c1[nH]c(=O)n([C@H]2C[C@H](O)[C@@H](CO)O2)cc1C#CC#CC1CC1
EC50 (Human betaherpesvirus 5 [2]): > 100 µM | EC50 (Human alphaherpesvirus 3 [3]): > 100 µM | EC50 (Human alphaherpesvirus 3 [4]): > 100 µM | MCC [5]: > 100 µM | EC50 (Human betaherpesvirus 5 [6]): > 100 µM | CC50 at 72 h [7]: > 100 µM

Nc1nc2c(ncn2COC(CO)CO)c(=O)[nH]1 [GANCICLOVIR]
EC50 (Human betaherpesvirus 5 [2]): 7.1 µM | MCC [5]: > 350 µM | EC50 (Human betaherpesvirus 5 [6]): 7.5 µM | CC50 at 72 h [7]: 130 µM

Nc1nc2c(ncn2COCCO)c(=O)[nH]1 [ACYCLOVIR]
EC50 (Human alphaherpesvirus 3 [3]): 92 µM | MCC [5]: > 300 µM | CC50 at 72 h [7]: 470 µM | EC50 (Human alphaherpesvirus 3 [8]): 2.18 µM

CCCc1ccc(C#CC#Cc2cn([C@H]3C[C@H](O)[C@@H](CO)O3)c(=O)[nH]c2=O)cc1
logP [1]: 2.36 | EC50 (Human betaherpesvirus 5 [2]): > 20 µM | EC50 (Human alphaherpesvirus 3 [3]): 14 µM | EC50 (Human alphaherpesvirus 3 [4]): 3.7 µM | MCC [5]: 100 µM | EC50 (Human betaherpesvirus 5 [6]): > 20 µM | CC50 at 72 h [7]: 52 µM | EC50 (Human alphaherpesvirus 3 [8]): 2.77 µM

O=c1[nH]c(=O)n([C@H]2C[C@H](O)[C@@H](CO)O2)cc1C#CC#CCO
logP [1]: -1.45 | EC50 (Human betaherpesvirus 5 [2]): > 100 µM | EC50 (Human alphaherpesvirus 3 [3]): > 100 µM | EC50 (Human alphaherpesvirus 3 [4]): 2.1 µM | MCC [5]: > 100 µM | EC50 (Human betaherpesvirus 5 [6]): > 100 µM | CC50 at 72 h [7]: > 100 µM | EC50 (Human alphaherpesvirus 3 [8]): 6.24 µM

O=c1[nH]c(=O)n([C@H]2C[C@H](O)[C@@H](CO)O2)cc1C#CC#Cc1ccc([N+](=O)[O-])cc1
logP [1]: 0.9 | EC50 (Human betaherpesvirus 5 [2]): > 20 µM | EC50 (Human alphaherpesvirus 3 [3]): > 20 µM | EC50 (Human alphaherpesvirus 3 [4]): > 20 µM | MCC [5]: 100 µM | EC50 (Human betaherpesvirus 5 [6]): > 20 µM | CC50 at 72 h [7]: 89 µM

CCCCCCc1ccc(C#CC#Cc2cn([C@H]3C[C@H](O)[C@@H](CO)O3)c(=O)[nH]c2=O)cc1
logP [1]: 3.7 | EC50 (Human betaherpesvirus 5 [2]): > 20 µM | EC50 (Human alphaherpesvirus 3 [3]): 9.5 µM | EC50 (Human alphaherpesvirus 3 [4]): 8.8 µM | MCC [5]: 100 µM | EC50 (Human betaherpesvirus 5 [6]): > 20 µM | CC50 at 72 h [7]: 35 µM | EC50 (Human alphaherpesvirus 3 [8]): 6.44 µM

O=c1[nH]c(=O)n([C@H]2C[C@H](O)[C@@H](CO)O2)cc1C#CC#Cc1ccc(OC(F)(F)F)cc1
EC50 (Human alphaherpesvirus 1 [9]): 14.5 µM | logP [1]: 2.39 | EC50 (Human alphaherpesvirus 2): 10 µM | EC50 (Human betaherpesvirus 5 [2]): > 20 µM | EC50 (Vaccinia virus): 20 µM | EC50 (Human alphaherpesvirus 3 [3]): > 4 µM | EC50 (Human alphaherpesvirus 3 [4]): 0.9 µM | MCC [5]: 100 µM | EC50 (Human betaherpesvirus 5 [6]): > 20 µM | CC50 at 72 h [7]: 55 µM | EC50 (Human alphaherpesvirus 3 [8]): 1.08 µM | EC50 (Human alphaherpesvirus 1 [10]): 14.5 µM

Cc1cc(C#CC#Cc2cn([C@H]3C[C@H](O)[C@@H](CO)O3)c(=O)[nH]c2=O)ccc1F
EC50 (Human betaherpesvirus 5 [2]): > 20 µM | EC50 (Human alphaherpesvirus 3 [3]): > 20 µM | EC50 (Human alphaherpesvirus 3 [4]): 14 µM | MCC [5]: 100 µM | EC50 (Human betaherpesvirus 5 [6]): > 20 µM | CC50 at 72 h [7]: 45 µM | EC50 (Human alphaherpesvirus 3 [8]): 9.13 µM

O=c1[nH]c(=O)n([C@H]2C[C@H](O)[C@@H](CO)O2)cc1C#CC#Cc1ccccn1
EC50 (Human betaherpesvirus 5 [2]): > 4 µM | EC50 (Human alphaherpesvirus 3 [3]): 20 µM | EC50 (Human alphaherpesvirus 3 [4]): 5.1 µM | MCC [5]: > 20 µM | EC50 (Human betaherpesvirus 5 [6]): 49 µM | CC50 at 72 h [7]: 1.5 µM | EC50 (Human alphaherpesvirus 3 [8]): 2.06 µM

O=c1[nH]c(=O)n([C@H]2C[C@H](O)[C@@H](CO)O2)cc1C#CC#CCC1CCCC1
logP [1]: 1.43 | EC50 (Human betaherpesvirus 5 [2]): > 100 µM | EC50 (Human alphaherpesvirus 3 [3]): > 100 µM | EC50 (Human alphaherpesvirus 3 [4]): 42 µM | MCC [5]: > 100 µM | EC50 (Human betaherpesvirus 5 [6]): > 100 µM | CC50 at 72 h [7]: 89 µM | EC50 (Human alphaherpesvirus 3 [8]): 33.7 µM

Nc1cccc(C#CC#Cc2cn([C@H]3C[C@H](O)[C@@H](CO)O3)c(=O)[nH]c2=O)c1
logP [1]: 0.13 | EC50 (Human betaherpesvirus 5 [2]): > 100 µM | EC50 (Human alphaherpesvirus 3 [3]): > 100 µM | EC50 (Human alphaherpesvirus 3 [4]): > 100 µM | MCC [5]: > 100 µM | EC50 (Human betaherpesvirus 5 [6]): > 100 µM | CC50 at 72 h [7]: > 100 µM

Nc1ccn(C[C@@H](CO)OCP(=O)(O)O)c(=O)n1 [CIDOFOVIR]
EC50 (Human betaherpesvirus 5 [2]): 1.1 µM | MCC [5]: > 350 µM | CC50 at 72 h [7]: 64 µM

CC(O)CC#CC#Cc1cn([C@H]2C[C@H](O)[C@@H](CO)O2)c(=O)[nH]c1=O (stereo partly drawn)
EC50 (Human betaherpesvirus 5 [2]): > 100 µM | EC50 (Human alphaherpesvirus 3 [3]): > 100 µM | EC50 (Human alphaherpesvirus 3 [4]): 20 µM | MCC [5]: > 100 µM | EC50 (Human betaherpesvirus 5 [6]): > 100 µM | CC50 at 72 h [7]: 9.5 µM | EC50 (Human alphaherpesvirus 3 [8]): 12.7 µM

O=c1[nH]c(=O)n([C@H]2C[C@H](O)[C@@H](CO)O2)cc1/C=C/Br [BRIVUDINE]
EC50 (Human alphaherpesvirus 3 [3]): 74 µM | EC50 (Human alphaherpesvirus 3 [4]): 0.0087 µM | MCC [5]: > 150 µM | CC50 at 72 h [7]: > 100 µM | EC50 (Human alphaherpesvirus 3 [8]): 0.0075 µM

COc1cc(C#CC#Cc2cn([C@H]3C[C@H](O)[C@@H](CO)O3)c(=O)[nH]c2=O)cc(OC)c1
EC50 (Human betaherpesvirus 5 [2]): > 100 µM | EC50 (Human alphaherpesvirus 3 [3]): > 100 µM | EC50 (Human alphaherpesvirus 3 [4]): 39 µM | MCC [5]: > 100 µM | EC50 (Human betaherpesvirus 5 [6]): > 100 µM | CC50 at 72 h [7]: > 100 µM | EC50 (Human alphaherpesvirus 3 [8]): 38.1 µM
